Reference: ChEMBL document CHEMBL1123282, “Antiinflammatory activity of substituted 6-hydroxypyrimido[2,1-f]purine-2,4,8(1H,3H,9H)-triones. Atypical nonsteroidal antiinflammatory agents” (J Med Chem, 1986)
Where “and” joins values, the source holds several entries; their conditions need not be identical. Identical values can stand only once.

Columns and labels:
Rattus norvegicus [1] = test: In vivo antiinflammatory activity against rats by RPAR(reverse passive Arthus reaction) synovitis method; assay type: functional; parameters: concentration or dose not given beside the values
How it was run: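 Lewis rats, oral drug or placebo 1 h before iv BSA (2.28 mg in saline), then intraarticular rabbit anti-BSA (0.54 mg) into one knee and saline into the other, under light anesthesia. Second oral dose at 3 h; the total of both doses is the calculated dose. About 17 h after induction, subpatellar tissue with synovium is excised and weighed. Response is antibody-minus-saline knee weight, tested by analysis of variance.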

Rattus norvegicus [2] = test: Tested in vivo for antiinflammatory activity against chronic adjuvant arthritic rat by prophylactic inhibition 1 degree paw after peroral administration of 10 mg/kg of dose; assay type: functional; conditions: route oral
How it was run: (§1)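 Prophylactic regimen, rats. Adjuvant is heat-killed Mycobacterium tuberculosis ground to a fine powder in paraffin oil (6 mg/mL); 0.1 mL is injected into the left hind paw. Oral drug is given 1 h before adjuvant challenge, then for 21 consecutive days; controls receive methyl cellulose. Left (1°) and right (2°) hind paw volumes are measured by plethysmograph.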

Rattus norvegicus [3] = test: Tested in vivo for antiinflammatory activity against chronic adjuvant arthritic rat by prophylactic inhibition 2 degree paw after peroral administration of 10 mg/kg of dose; assay type: functional; conditions: route oral; how it was run: as §1
[4] = molecular target: T1, Polyunsaturated fatty acid 5-lipoxygenase (Rattus norvegicus) (UniProt P12527); test: In vitro inhibitory activity against Lipoxygenase in rat neutrophils at a dose of 50 uM
T1 sequence (whole entry): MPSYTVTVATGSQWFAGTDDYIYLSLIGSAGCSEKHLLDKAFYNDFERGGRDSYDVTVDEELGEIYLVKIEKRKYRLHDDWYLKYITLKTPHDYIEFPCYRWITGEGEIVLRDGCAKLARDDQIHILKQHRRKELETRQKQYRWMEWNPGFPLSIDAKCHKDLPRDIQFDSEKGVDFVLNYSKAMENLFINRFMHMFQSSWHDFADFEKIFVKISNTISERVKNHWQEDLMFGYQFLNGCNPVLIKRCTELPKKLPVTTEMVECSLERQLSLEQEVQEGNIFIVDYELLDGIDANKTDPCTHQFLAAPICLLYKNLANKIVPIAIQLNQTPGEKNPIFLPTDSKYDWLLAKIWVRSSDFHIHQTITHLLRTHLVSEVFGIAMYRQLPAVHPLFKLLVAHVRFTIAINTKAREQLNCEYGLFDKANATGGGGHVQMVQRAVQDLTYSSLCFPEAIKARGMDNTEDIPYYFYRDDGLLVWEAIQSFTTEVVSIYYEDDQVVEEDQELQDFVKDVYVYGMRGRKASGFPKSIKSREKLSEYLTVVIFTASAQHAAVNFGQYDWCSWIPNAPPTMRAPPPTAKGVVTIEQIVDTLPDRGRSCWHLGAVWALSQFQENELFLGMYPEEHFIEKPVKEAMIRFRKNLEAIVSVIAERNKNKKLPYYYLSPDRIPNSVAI
How it was run: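 Neutrophils come from the 4 h pleural exudate of male Wistar-Lewis rats given iv BSA plus intrapleural rabbit anti-BSA IgG. Cells are washed, red cells lysed with NH4Cl, and resuspended at about 5×10^6 cells/0.1 mL in Tris pH 7.4 with NaCl and 1 mM CaCl2. Cells are preincubated with compound 4 min at room temperature.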

[5] = molecular target: Cyclooxygenase (Rattus norvegicus) (UniProt P35355+Q63921); test: In vitro inhibitory activity against Prostaglandin G/H synthase in rat neutrophils at a dose of 50 uM
Rattus norvegicus [6] = test: Compound was tested in vivo for antiinflammatory activity against chronic adjuvant arthritic rat by prophylactic inhibition 2 degree paw after peroral administration of 25 mg/kg of dose; assay type: functional; conditions: route oral
Rattus norvegicus [7] = test: Compound was tested in vivo for antiinflammatory activity against chronic adjuvant arthritic rat by prophylactic inhibition 1 degree paw after peroral administration of 25 mg/kg of dose; assay type: functional; conditions: route oral

| Structure (SMILES) | Inhibition (Rattus norvegicus [1]) [%] | also measured |
| --- | --- | --- |
| Cn1c(=O)c2c(nc3n(Cc4ccccc4)c(O)cc(=O)n23)n(C)c1=O | 11 | – |
| CCCCc1c(O)n(Cc2ccc(Cl)c(Cl)c2)c2nc3c(c(=O)n(C)c(=O)n3C)n2c1=O | 33 | inhibition in vivo at 10 mg/kg (Rattus norvegicus [2]): 0%; inhibition in vivo at 10 mg/kg (Rattus norvegicus [3]): 17% |
| CC(C)c1c(O)n(CCc2ccccc2)c2nc3c(c(=O)n(C)c(=O)n3C)n2c1=O | 17 | – |
| CCCc1c(O)n(-c2ccccc2)c2nc3c(c(=O)n(C)c(=O)n3C)n2c1=O | 11 | – |
| CCCCn1c(=O)c2c(nc3n(CCc4ccccc4)c(O)c(CCC)c(=O)n23)n(CCCC)c1=O | 0 | – |
| CC(=O)Nc1c(O)n(Cc2ccccc2)c2nc3c(c(=O)n(C)c(=O)n3C)n2c1=O | 20 | – |
| CCCCn1c(=O)c2c(nc3n(Cc4ccccc4)c(O)c(CCC)c(=O)n23)n(CCCC)c1=O | 12 | – |
| Cn1c(=O)c2c(nc3n(Cc4ccc(F)cc4)c(O)c(Cc4ccccc4)c(=O)n23)n(C)c1=O | 10 | – |
| CCCc1c(O)n(Cc2ccccn2)c2nc3c(c(=O)n(C)c(=O)n3C)n2c1=O | 17 | – |
| CCSCCc1c(O)n(Cc2ccccc2)c2nc3c(c(=O)n(C)c(=O)n3C)n2c1=O | 0 | – |
| CCCCC1C(=O)N(Cc2ccccc2)c2nc3ncncc3n2C1=O (configuration not stated) | 21 | inhibition in vivo at 10 mg/kg (Rattus norvegicus [2]): 0%; inhibition in vivo at 10 mg/kg (Rattus norvegicus [3]): 26% |
| CCCc1c(O)n(-c2ccc(F)cc2)c2nc3c(c(=O)n(C)c(=O)n3C)n2c1=O | 27 | – |
| CCCCc1c(O)n(Cc2ccc(F)cc2)c2nc3c(c(=O)n(CCCC)c(=O)n3CCCC)n2c1=O | 6 | – |
| CC(C)Cc1c(O)n(Cc2ccccc2)c2nc3c(c(=O)n(C)c(=O)n3C)n2c1=O | 17 | – |
| Cn1c(=O)c2c(nc3n(Cc4ccccc4)c(O)c(C4C=CCCC4)c(=O)n23)n(C)c1=O (configuration not stated) | 25 | inhibition [4]: 25% and 38%; inhibition [5]: 17%; inhibition in vivo at 10 mg/kg (Rattus norvegicus [2]): 8%; inhibition in vivo at 10 mg/kg (Rattus norvegicus [3]): 2% |
| CCOCCc1c(O)n(Cc2ccccc2)c2nc3c(c(=O)n(C)c(=O)n3C)n2c1=O | 8 | – |
| Cc1c(O)n(Cc2ccc(Cl)cc2)c2nc3c(c(=O)n(C)c(=O)n3C)n2c1=O | 28 | – |
| Cn1c(=O)c2c(nc3n(Cc4ccccc4)c(O)c(Cc4ccccc4)c(=O)n23)n(C)c1=O | 16 | – |
| COC(=O)Cc1c(O)n(Cc2ccccc2)c2nc3c(c(=O)n(C)c(=O)n3C)n2c1=O | 14 | – |
| CCCCn1c(=O)c2c(nc3n(Cc4ccc(OC)cc4)c(O)c(CCC)c(=O)n23)n(CCCC)c1=O | 5 | – |

| Structure (SMILES) | Inhibition (Rattus norvegicus [1]) [%] | also measured |
| --- | --- | --- |
| Cc1c(O)n(Cc2ccccc2)c2nc3c(c(=O)n(C)c(=O)n3C)n2c1=O | 8 | – |
| CCCCc1c(O)n(CC2CCCCC2)c2nc3c(c(=O)n(C)c(=O)n3C)n2c1=O | 25 | inhibition in vivo at 10 mg/kg (Rattus norvegicus [2]): 11%; inhibition in vivo at 10 mg/kg (Rattus norvegicus [3]): 34% |
| Cn1c(=O)c2c(nc3n(Cc4ccccc4)c(O)c(CC(=O)O)c(=O)n23)n(C)c1=O | 11 | – |
| CCCc1c(O)n(CCc2ccccc2)c2nc3c(c(=O)n(C)c(=O)n3C)n2c1=O | 27 | inhibition in vivo at 10 mg/kg (Rattus norvegicus [2]): 14%; inhibition in vivo at 10 mg/kg (Rattus norvegicus [3]): 38% |
| Cc1c(O)n(-c2ccccc2)c2nc3c(c(=O)n(C)c(=O)n3C)n2c1=O | 14 | – |
| COc1ccc(Cn2c(O)c(CC=C(C)C)c(=O)n3c4c(=O)n(C)c(=O)n(C)c4nc23)cc1 | 10 | inhibition [4]: 0% and 15%; inhibition [5]: 73% |
| CCCCC1C(=O)N(Cc2ccccc2)c2nc3nccnc3n2C1=O (configuration not stated) | 15 | inhibition in vivo at 10 mg/kg (Rattus norvegicus [2]): 0%; inhibition in vivo at 10 mg/kg (Rattus norvegicus [3]): 8% |
| CCS(=O)(=O)CCc1c(O)n(Cc2ccccc2)c2nc3c(c(=O)n(C)c(=O)n3C)n2c1=O | 6 | – |
| C/C=C/Cc1c(O)n(Cc2ccccc2)c2nc3c(c(=O)n(C)c(=O)n3C)n2c1=O | 12 | inhibition [4]: 26% and 29%; inhibition [5]: 49%; inhibition in vivo at 10 mg/kg (Rattus norvegicus [2]): 17%; inhibition in vivo at 10 mg/kg (Rattus norvegicus [3]): 24% |
| CCCc1c(O)n(Cc2ccc(Cl)cc2)c2nc3c(c(=O)n(C)c(=O)n3C)n2c1=O | 53 | – |
| CCCCn1c(=O)c2c(nc3n(Cc4cccs4)c(O)c(CCC)c(=O)n23)n(CCCC)c1=O | 14 | – |
| CCCCc1c(O)n(Cc2ccccc2)c2nccn2c1=O | 17 | – |
| CCCc1c(O)n(Cc2cccs2)c2nc3c(c(=O)n(C)c(=O)n3C)n2c1=O | 9 | inhibition in vivo at 10 mg/kg (Rattus norvegicus [2]): 20%; inhibition in vivo at 10 mg/kg (Rattus norvegicus [3]): 9% |
| CC(=O)OCCc1c(O)n(Cc2ccccc2)c2nc3c(c(=O)n(C)c(=O)n3C)n2c1=O | 1 | – |
| C#CCc1c(O)n(Cc2ccc(F)cc2)c2nc3c(c(=O)n(C)c(=O)n3C)n2c1=O | 24 | inhibition [4]: 8% and 5%; inhibition [5]: 3%; inhibition in vivo at 25 mg/kg (Rattus norvegicus [6]): 19%; inhibition in vivo at 25 mg/kg (Rattus norvegicus [7]): 10% |
| CCCCC1C(=O)N(Cc2ccccc2)c2nc3ccccc3n2C1=O (configuration not stated) | 0 | – |
| Cc1c(O)n(Cc2ccc(F)cc2)c2nc3c(c(=O)n(C)c(=O)n3C)n2c1=O | 36 | – |
| CSc1ccc(Cn2c(O)c(CC=C(C)C)c(=O)n3c4c(=O)n(C)c(=O)n(C)c4nc23)cc1 | – | inhibition in vivo at 25 mg/kg (Rattus norvegicus [6]): 63%; inhibition in vivo at 25 mg/kg (Rattus norvegicus [7]): 0% |
| CCCCCCn1c(O)c(CCC)c(=O)n2c3c(=O)n(C)c(=O)n(C)c3nc12 | 37 | inhibition in vivo at 10 mg/kg (Rattus norvegicus [2]): 28%; inhibition in vivo at 10 mg/kg (Rattus norvegicus [3]): 43% |
| CCCCn1c(=O)c2c(nc3n(Cc4ccc(F)cc4)c(O)c(CCC)c(=O)n23)n(CCCC)c1=O | 8 | – |

| Structure (SMILES) | Inhibition (Rattus norvegicus [1]) [%] | also measured |
| --- | --- | --- |
| CC[S+]([O-])CCc1c(O)n(Cc2ccccc2)c2nc3c(c(=O)n(C)c(=O)n3C)n2c1=O (configuration not stated) | 0 | – |
| CCCc1c(O)n(Cc2ccc(OC)cc2)c2nc3c(c(=O)n(C)c(=O)n3C)n2c1=O | 11 | – |
| CCCCn1c(=O)c2c(nc3n(Cc4ccccc4)c(O)c(C)c(=O)n23)n(CCCC)c1=O | 27 | – |
| CCCCc1c(O)n(Cc2ccc(Cl)cc2)c2nc3c(c(=O)n(C)c(=O)n3C)n2c1=O | 16 | – |
| CCOC(=O)c1ccc(Cn2c(O)c(CC=C(C)C)c(=O)n3c4c(=O)n(C)c(=O)n(C)c4nc23)cc1 | – | inhibition in vivo at 25 mg/kg (Rattus norvegicus [6]): 10%; inhibition in vivo at 25 mg/kg (Rattus norvegicus [7]): 0% |
| CCO/C(O)=c1\c(=O)n(Cc2ccccc2)c2nc3c(c(=O)n(C)c(=O)n3C)n2c1=O | 0 | – |
| Cc1c(O)n(CCc2ccccc2)c2nc3c(c(=O)n(C)c(=O)n3C)n2c1=O | 14 | – |
| CCCCc1c(O)n(Cc2ccc(Cl)cc2Cl)c2nc3c(c(=O)n(C)c(=O)n3C)n2c1=O | 31 | inhibition in vivo at 10 mg/kg (Rattus norvegicus [2]): 0%; inhibition in vivo at 10 mg/kg (Rattus norvegicus [3]): 29% |
| CCCc1c(OC)n2c3c(=O)n(C)c(=O)n(C)c3nc2n(Cc2ccccc2)c1=O | 17 | – |
| CC(C)c1c(O)n(Cc2ccccc2)c2nc3c(c(=O)n(C)c(=O)n3C)n2c1=O | 0 | – |
| CCCCc1c(O)n(-c2ccccc2)c2nc3c(c(=O)n(C)c(=O)n3C)n2c1=O | 11 | – |
| Cn1c(=O)c2c(nc3n(Cc4ccccc4)c(O)c(CCO)c(=O)n23)n(C)c1=O | 17 | – |
| C#CCc1c(O)n(Cc2ccccc2)c2nc3c(c(=O)n(C)c(=O)n3C)n2c1=O | 27 | inhibition [4]: 11% and 7%; inhibition [5]: 9%; inhibition in vivo at 10 mg/kg (Rattus norvegicus [2]): 6%; inhibition in vivo at 10 mg/kg (Rattus norvegicus [3]): 27% |
| CC(C)=CCc1c(O)n(Cc2ccc([S+](C)[O-])cc2)c2nc3c(c(=O)n(C)c(=O)n3C)n2c1=O (configuration not stated) | – | inhibition in vivo at 25 mg/kg (Rattus norvegicus [6]): 47%; inhibition in vivo at 25 mg/kg (Rattus norvegicus [7]): 13% |
| CC(C)Cc1c(O)n(-c2ccccc2)c2nc3c(c(=O)n(C)c(=O)n3C)n2c1=O | 16 | – |
| CCCCc1c(O)n(-c2ccc(F)cc2)c2nc3c(c(=O)n(C)c(=O)n3C)n2c1=O | 26 | inhibition in vivo at 10 mg/kg (Rattus norvegicus [2]): 29%; inhibition in vivo at 10 mg/kg (Rattus norvegicus [3]): 35% |
| CN(C)CCc1c(O)n(Cc2ccccc2)c2nc3c(c(=O)n(C)c(=O)n3C)n2c1=O | 0 | – |
| Cn1c(=O)c2c(nc3n(Cc4ccccc4)c(O)c(N)c(=O)n23)n(C)c1=O | 11 | – |
